Experimental data: ChEMBL document CHEMBL1143838, “Candida albicans and Candida dubliniensis respond differently to echinocandin antifungal agents in vitro” (2007)
*1 amine or outer side, *2 acyl side, *3 side chain or, on linkers, in order; H or OH if unused. Where a SMILES comes first, the peptide text is derived from it. Bridges are numbered along the chain shown (N, C = ends). [ ]: non-standard residue; d: D form. The star is where a group is joined. hTyr(3S-OH,4S-OH,3'-OSO3H) = N[C@H](C(=O)O)[C@H](O)[C@@H](O)c1ccc(O)c(OS(=O)(=O)O)c1; Orn(4R-OH,5R-OH) = O=C([C@H](C[C@@H](O)[C@@H](O)N[*:3])N[*:1])[*:2]; Pro(3S-OH,4S-Me) = C[C@H]1CN[C@H](C(=O)O)[C@H]1O; X1 = CCCCCOc1ccc(-c2cc(-c3ccc(C(=O)*)cc3)no2)cc1; Gln(3R-OH) = NC(=O)C[C@@H](O)[C@H](N)C(=O)O; Hyp = O=C(O)[C@@H]1C[C@@H](O)CN1

Experiments:
Format in all cases: functional
[1] = tested on: Candida dubliniensis; assay: Antifungal activity against Candida dubliniensis B71507 after 24 hrs by EUCAST test
Outline: (§1)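 Yeasts were grown overnight at 30°C in NGY, then inoculated at 10^5 yeasts/ml initial concentration into MOPS-buffered RPMI 1640 with 2% glucose containing aqueous doubling dilutions of drug. Plates were held at 35°C for 24 h. MICs came from triplicate spectrophotometric dose-response data at 50% and 80% growth-reduction endpoints. Trailing meant a >100-fold gap between these endpoints; paradoxical meant regrowth ≥5% above the curve minimum.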

[2] = tested on: Candida dubliniensis; assay: Antifungal activity against Candida dubliniensis ANSA 23a after 24 hrs by EUCAST test; outline: as §1
[3] = tested on: Candida albicans; assay: Antifungal activity against Candida albicans T25 after 24 hrs by EUCAST test
Outline: (§2)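 EUCAST broth microdilution with aqueous doubling dilutions of drug. Inoculum grown overnight at 30°C in NGY, then added to MOPS-buffered RPMI 1640 with 2% glucose at an initial 10^5 yeasts/ml. Incubated 35°C for 24 h. MICs taken from triplicate spectrophotometric dose-response data as 50% and 80% growth-reduction endpoints.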

[4] = tested on: Candida albicans; assay: Antifungal activity against Candida albicans JIMS132203 after 24 hrs by CLSI M27-A test
Outline: (§3)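 CLSI M27-A broth microdilution with aqueous doubling dilutions of drug. Inoculum grown overnight at 30°C in NGY medium, then added to MOPS-buffered RPMI 1640 at an initial 10^3 yeasts/ml. Incubated 35°C for 24 h. MIC read visually as the lowest concentration giving a marked decrease in visible growth; paradoxical or trailing growth noted.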

[5] = tested on: Candida albicans; assay: Antifungal activity against Candida albicans SC5314 after 24 hrs by EUCAST test; settings: SC5314, 24 h; outline: as §2
[6] = tested on: Candida albicans; assay: Antifungal activity against Candida albicans NR4 after 24 hrs by CLSI M27-A test; outline: as §3
[7] = tested on: Candida dubliniensis; assay: Antifungal activity against Candida dubliniensis KR after 24 hrs by EUCAST test; outline: as §1
[8] = tested on: Candida albicans; assay: Antifungal activity against Candida albicans AM2003/0083 after 24 hrs by EUCAST test; outline: as §2
[9] = tested on: Candida dubliniensis; assay: Antifungal activity against Candida dubliniensis AMCC after 24 hrs by CLSI M27-A test; outline: as §3
[10] = tested on: Candida albicans; assay: Antifungal activity against Candida albicans JIMS101103 after 24 hrs by EUCAST test; outline: as §2
[11] = tested on: Candida dubliniensis; assay: Antifungal activity against Candida dubliniensis J931021 after 24 hrs by EUCAST test; outline: as §1
[12] = tested on: Candida albicans; assay: Antifungal activity against Candida albicans SCS140136P after 24 hrs by EUCAST test; outline: as §2
[13] = tested on: Candida dubliniensis; assay: Antifungal activity against Candida dubliniensis Leic875 after 24 hrs by CLSI M27-A test
Outline: (§4)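 Broth microdilution with echinocandins as aqueous doubling dilutions. Yeasts were grown overnight at 30°C in NGY and seeded at 10^3 yeasts/ml initial concentration in MOPS-buffered RPMI 1640, then incubated at 35°C for 24 h. The MIC was read visually as the lowest concentration giving a marked decrease in visible growth; paradoxical or trailing growth was noted.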

[14] = tested on: Candida dubliniensis; assay: Antifungal activity against Candida dubliniensis SCS17154969-2 after 24 hrs by EUCAST test; outline: as §1
[15] = tested on: Candida albicans; assay: Antifungal activity against Candida albicans JIMS146204 after 24 hrs by EUCAST test; outline: as §2
[16] = tested on: Candida dubliniensis; assay: Antifungal activity against Candida dubliniensis SCS65875C after 24 hrs by CLSI M27-A test; outline: as §4
[17] = tested on: Candida dubliniensis; assay: Antifungal activity against Candida dubliniensis Leic952 after 24 hrs by EUCAST test; outline: as §1
[18] = tested on: Pichia kudriavzevii; assay: Antifungal activity against Candida krusei ATCC 6258 after 24 hrs by CLSI M27-A test; settings: ATCC 6258, 24 h
Outline: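 Broth microdilution per CLSI M27-A. Drugs were prepared as aqueous doubling dilutions. Inoculum was grown overnight at 30°C in neopeptone-yeast extract-glucose medium, then added to MOPS-buffered RPMI 1640 at an initial 10^3 yeasts/ml. Plates were incubated at 35°C for 24 h. MIC was read visually as the lowest concentration giving a marked decrease in visible growth.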

[19] = tested on: Candida albicans; assay: Antifungal activity against Candida albicans JIMS132203 after 24 hrs by EUCAST test; outline: as §2
[20] = tested on: Candida albicans; assay: Antifungal activity against Candida albicans NR4 after 24 hrs by EUCAST test; outline: as §2
[21] = tested on: Candida dubliniensis; assay: Antifungal activity against Candida dubliniensis FS after 24 hrs by EUCAST test; outline: as §1
[22] = tested on: Candida albicans; assay: Antifungal activity against Candida albicans T32 after 24 hrs by EUCAST test; outline: as §2
[23] = tested on: Candida albicans; assay: Antifungal activity against Candida albicans SCS68858 after 24 hrs by EUCAST test; outline: as §2
[24] = tested on: Candida dubliniensis; assay: Antifungal activity against Candida dubliniensis SCS65875C after 24 hrs by EUCAST test; outline: as §1
[25] = tested on: Candida dubliniensis; assay: Antifungal activity against Candida dubliniensis 81/060 after 24 hrs by EUCAST test; outline: as §2
[26] = tested on: Candida albicans; assay: Antifungal activity against Candida albicans NR3 after 24 hrs by CLSI M27-A test; outline: as §3
[27] = tested on: Pichia kudriavzevii; assay: Antifungal activity against Candida krusei ATCC 6258 after 24 hrs by EUCAST test; settings: ATCC 6258, 24 h; outline: as §1
[28] = tested on: Candida dubliniensis; assay: Antifungal activity against Candida dubliniensis 910Aa after 24 hrs by CLSI M27-A test; outline: as §3
[29] = tested on: Candida albicans; assay: Antifungal activity against Candida albicans NCPF6525 after 24 hrs by EUCAST test; outline: as §2
[30] = tested on: Candida albicans; assay: Antifungal activity against Candida albicans B06-341 after 24 hrs by EUCAST test; outline: as §2
[31] = tested on: Candida dubliniensis; assay: Antifungal activity against Candida dubliniensis 75/043 after 24 hrs by EUCAST test; outline: as §2
[32] = tested on: Candida albicans; assay: Antifungal activity against Candida albicans T28 after 24 hrs by CLSI M27-A test; outline: as §3
[33] = tested on: Candida dubliniensis; assay: Antifungal activity against Candida dubliniensis B71507 after 24 hrs by CLSI M27-A test; outline: as §4
[34] = tested on: Candida dubliniensis; assay: Antifungal activity against Candida dubliniensis 90/033 after 24 hrs by EUCAST test; outline: as §2
[35] = tested on: Candida dubliniensis; assay: Antifungal activity against Candida dubliniensis SCS59662 after 24 hrs by CLSI M27-A test; outline: as §4
[36] = tested on: Candida parapsilosis; assay: Antifungal activity against Candida parapsilosis ATCC 22019 after 24 hrs by EUCAST test; settings: Lodderomyces parapsilosis, ATCC 22019, 24 h; outline: as §1
[37] = tested on: Candida albicans; assay: Antifungal activity against Candida albicans SCS68858 after 24 hrs by CLSI M27-A test; outline: as §3
[38] = tested on: Candida dubliniensis; assay: Antifungal activity against Candida dubliniensis KR after 24 hrs by CLSI M27-A test; outline: as §4
[39] = tested on: Candida dubliniensis; assay: Antifungal activity against Candida dubliniensis SCS17154969-2 after 24 hrs by CLSI M27-A test; outline: as §4
[40] = tested on: Candida dubliniensis; assay: Antifungal activity against Candida dubliniensis 75/043 after 24 hrs by CLSI M27-A test; outline: as §3
[41] = tested on: Candida albicans; assay: Antifungal activity against Candida albicans HK04M102095 after 24 hrs by EUCAST test; outline: as §2
[42] = tested on: Candida albicans; assay: Antifungal activity against Candida albicans Y109 after 24 hrs by CLSI M27-A test; outline: as §3
[43] = tested on: Candida albicans; assay: Antifungal activity against Candida albicans SCS140136P after 24 hrs by CLSI M27-A test; outline: as §3
[44] = tested on: Candida albicans; assay: Antifungal activity against Candida albicans NR2 after 24 hrs by CLSI M27-A test; outline: as §3

Measured: MIC50

CC[C@H](C)C[C@H](C)CCCCCCCCC(=O)N[C@H]1C[C@@H](O)[C@@H](NCCN)NC(=O)[C@@H]2[C@@H](O)CCN2C(=O)[C@H]([C@H](O)CCN)NC(=O)[C@H]([C@H](O)[C@@H](O)c2ccc(O)cc2)NC(=O)[C@@H]2C[C@@H](O)CN2C(=O)[C@H]([C@@H](C)O)NC1=O [CASPOFUNGIN]
8 mg/L: [1] | [3] | [24] | [26]
0.13 mg/L: [22]
16 mg/L: [11] | [21] | [34]
2 mg/L: [6] | [20] | [27]
4 mg/L: [42] | [44]
0.5 mg/L: [4] | [9] | [13] | [14] | [16] | [28] | [30] | [33] | [35] | [37] | [38] | [39] | [43]
1 mg/L: [18] | [29] | [36]
0.25 mg/L: all other assays above

CCCCCOc1ccc(-c2cc(-c3ccc(C(=O)N[C@H]4C[C@@H](O)[C@@H](O)NC(=O)[C@@H]5[C@@H](O)[C@@H](C)CN5C(=O)[C@H]([C@H](O)CC(N)=O)NC(=O)[C@H]([C@H](O)[C@@H](O)c5ccc(O)c(OS(=O)(=O)O)c5)NC(=O)[C@@H]5C[C@@H](O)CN5C(=O)[C@H]([C@@H](C)O)NC4=O)cc3)no2)cc1 [MICAFUNGIN] (X1-[Orn(4R-OH,5R-OH)]T[Hyp][hTyr(3S-OH,4S-OH,3'-OSO3H)][Gln(3R-OH)][Pro(3S-OH,4S-Me)]; lactam 1-C)
1 mg/L: [3] | [26]
0.5 mg/L: [20] | [36]
0.063 mg/L: [1] | [11] | [14] | [17] | [21] | [34]
0.25 mg/L: [6] | [42] | [44]
0.13 mg/L: [18] | [27]
≤ 0.032 mg/L: all other assays above
